Data reported in ChEMBL document CHEMBL1131030, “Synthesis and evaluation of a series of novel 2-[(4-chlorophenoxy)methyl]benzimidazoles as selective neuropeptide Y Y1 receptor antagonists” (J Med Chem, 1998).

Key:
[1] = biological target: T1, Neuropeptide Y receptor type 1 (Homo sapiens, UniProt P25929); test: In vitro binding affinity towards human neuropeptide Y receptor type 1, determined by measuring its ability to displace [125]peptide YY
T1 sequence (P25929 whole entry): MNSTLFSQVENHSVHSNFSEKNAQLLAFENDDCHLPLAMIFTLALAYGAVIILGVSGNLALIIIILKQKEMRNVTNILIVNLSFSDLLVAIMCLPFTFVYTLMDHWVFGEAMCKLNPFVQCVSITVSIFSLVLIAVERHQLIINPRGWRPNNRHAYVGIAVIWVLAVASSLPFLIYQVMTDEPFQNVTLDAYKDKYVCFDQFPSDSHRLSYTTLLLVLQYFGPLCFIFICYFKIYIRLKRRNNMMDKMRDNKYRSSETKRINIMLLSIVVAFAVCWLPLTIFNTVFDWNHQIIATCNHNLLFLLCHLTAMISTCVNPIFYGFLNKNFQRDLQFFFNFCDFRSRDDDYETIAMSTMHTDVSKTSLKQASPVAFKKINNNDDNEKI

[2] = tested on: SK-N-MC; test: In vitro functional activity determined by its ability to antagonize 1 nM NPYs inhibition of forskolin -stimulated cyclic AMP accumulation in SK-N-MC cells; assay type: cell-based, Homo sapiens
Method in brief: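 SK-N-MC cells were stimulated with forskolin. NPY (1 nM) and antagonist were added at the same time and incubated for only 15 min, to avoid receptor desensitization. Read-out was reversal of the NPY-induced inhibition of cAMP accumulation.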

| Structure (SMILES) | Ki [1] [nM] | Ki [2] [nM] |
| --- | --- | --- |
| Clc1ccc(OCc2nc3ccccc3n2CCCCC2CCCNC2)cc1 (configuration not stated) | 1210 |  |
| Clc1ccc(OCc2nc3ccccc3n2CCC2CCNCC2)cc1 | 940 |  |
| Cc1cccc2c1nc(COc1ccc(Cl)cc1)n2CCCC1CCCNC1 (configuration not stated) | 97 |  |
| Clc1ccc(OCc2nc3c(OCCCC4CCNCC4)cccc3n2CCCC2CCCNC2)cc1 (configuration not stated) | 152 | 119 |
| Clc1ccc(OCc2nc3c(OCCCC4CCCNC4)cccc3n2CCCC2CCCNC2)cc1 (configuration not stated) | 30 | 77 |
| Clc1ccc(OCc2nc3ccccc3n2CCCC2CCCNC2)cc1 (configuration not stated) | 700 |  |
| Clc1ccc(OCc2nc3ccccc3n2CCCC2CCNCC2)cc1 | 980 |  |
| Oc1cccc2c1nc(COc1ccc(Cl)cc1)n2CCCC1CCCNC1 (configuration not stated) | 5300 |  |
| Cc1ccc2c(c1)nc(COc1ccc(Cl)cc1)n2CCCC1CCCNC1.Cc1ccc2nc(COc3ccc(Cl)cc3)n(CCCC3CCCNC3)c2c1 (configuration not stated) | 1290 |  |
| N=C(N)NCCCC(NC(=O)C(c1ccccc1)c1ccccc1)C(=O)NCc1ccc(O)cc1 (configuration not stated) |  | 11 |
| Clc1ccc(OCc2nc3ccccc3n2CCC2CCCNC2)cc1 (configuration not stated) | 1280 |  |
| Clc1ccc(OCc2nc3c(OCCC[C@H]4CCCNC4)cccc3n2CCC[C@H]2CCCNC2)cc1 | 41 | 153 |
| Clc1ccc(OCc2nc3c(OCCN4CCCCC4)cccc3n2CCCC2CCCNC2)cc1 (configuration not stated) | 43 | 240 |
| Clc1ccc(OCc2nc3ccccc3n2CCC2CCCCN2)cc1 (configuration not stated) | 7860 |  |
| Clc1ccc(OCc2nc3ccccc3n2CCN2CCCCC2)cc1 | > 100000 |  |
| Clc1ccc(OCc2nc3ccccc3n2CCCC2CCCCN2)cc1 (configuration not stated) | 3230 |  |
| Cc1cccc2nc(COc3ccc(Cl)cc3)n(CCCC3CCCNC3)c12 (configuration not stated) | 400 |  |
| Clc1ccc(OCc2nc3ccccc3n2CCCN2CCCCC2)cc1 | 7020 |  |

Continued, in another order:

| Ki [1] [nM] | Structure (SMILES) | Ki [2] [nM] |
| --- | --- | --- |
| 7 | Clc1ccc(OCc2nc3c(OCCC4CCNCC4)cccc3n2CCCC2CCCNC2)cc1 (configuration not stated) | 15 |
| 1.7 | Clc1ccc(OCc2nc3c(OCCCN4CCCCC4)cccc3n2CCCC2CCCNC2)cc1 (configuration not stated) | 2.7 |
| 17 | Clc1ccc(OCc2nc3c(OCCC[C@@H]4CCCNC4)cccc3n2CCC[C@H]2CCCNC2)cc1 | 65 |
| 18 | Clc1ccc(OCc2nc3c(OCCC4CCCNC4)cccc3n2CCCC2CCCNC2)cc1 (configuration not stated) | 91 |
| 6 | Clc1ccc(OCc2nc3c(OCCC[C@@H]4CCCNC4)cccc3n2CCC[C@@H]2CCCNC2)cc1 | 87 |
| 16 | Clc1ccc(OCc2nc3c(OCCCC4CCCCN4)cccc3n2CCCC2CCCNC2)cc1 (configuration not stated) | 53 |
| 29 | Clc1ccc(OCc2nc3c(OCCC4CCCCN4)cccc3n2CCCC2CCCNC2)cc1 (configuration not stated) |  |
| 27 | Clc1ccc(OCc2nc3c(OCCC[C@H]4CCCNC4)cccc3n2CCC[C@@H]2CCCNC2)cc1 | 137 |
